Assay results: ChEMBL document CHEMBL1135999, “Discovery of N-isoxazolyl biphenylsulfonamides as potent dual angiotensin II and endothelin A receptor antagonists” (J Med Chem, 2002)
Blank lines part the entries; values can stand above or below the compound they belong to. Calls of active or inactive are those of the source. No cut-off for these calls is given here.

How the values were obtained:
Endothelin-1 receptor = target: T1, Endothelin-1 receptor (Homo sapiens, UniProt P25101); assay: Compound was evaluated for its binding affinity towards human Endothelin A receptor
T1 sequence (P25101 whole entry): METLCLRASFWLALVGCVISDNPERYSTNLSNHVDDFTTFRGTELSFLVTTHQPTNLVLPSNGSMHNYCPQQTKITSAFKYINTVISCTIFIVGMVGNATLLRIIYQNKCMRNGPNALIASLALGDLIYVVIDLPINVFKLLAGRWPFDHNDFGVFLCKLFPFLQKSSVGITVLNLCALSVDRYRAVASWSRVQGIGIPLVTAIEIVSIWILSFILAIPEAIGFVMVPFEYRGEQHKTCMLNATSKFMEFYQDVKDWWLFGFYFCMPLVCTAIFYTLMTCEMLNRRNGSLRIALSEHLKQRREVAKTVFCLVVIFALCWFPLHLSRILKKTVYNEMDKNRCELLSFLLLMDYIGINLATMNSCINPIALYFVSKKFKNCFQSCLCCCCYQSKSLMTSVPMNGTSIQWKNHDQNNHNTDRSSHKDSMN
Summary of the method: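 CHO-K1 cells expressing human ETA receptor, seeded 1.8×10^4 cells/well 24 h before assay. Binding run in 50 mM Tris pH 7.4 with 1% BSA and 2 µM phosphoramidon, using 0.25 nM [125I]-ET-1 and competing drug. Nonspecific binding defined with 500 nM ET-1. Incubated 4 h at 4 °C with shaking, washed, cells dissolved in 0.5 N NaOH, gamma-counted.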

[1] = target: T2, Type-1 angiotensin II receptor B (Rattus norvegicus, UniProt P29089); assay: Compound was evaluated for its binding affinity towards rat Angiotensin II receptor, type 1
T2 sequence (P29089 whole entry): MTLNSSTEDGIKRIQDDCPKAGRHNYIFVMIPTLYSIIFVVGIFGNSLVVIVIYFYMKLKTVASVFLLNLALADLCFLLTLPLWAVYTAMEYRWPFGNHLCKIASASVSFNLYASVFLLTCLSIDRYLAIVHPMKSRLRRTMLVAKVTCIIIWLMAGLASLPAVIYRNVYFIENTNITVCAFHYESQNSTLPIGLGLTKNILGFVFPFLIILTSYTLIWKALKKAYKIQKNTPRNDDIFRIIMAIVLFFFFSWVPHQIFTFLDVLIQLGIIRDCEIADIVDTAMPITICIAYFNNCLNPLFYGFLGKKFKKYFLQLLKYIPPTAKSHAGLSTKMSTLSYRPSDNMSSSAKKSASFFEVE
Summary of the method: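 Rat aortic smooth muscle cells grown 48 h to 90% confluency in HEPES-buffered DMEM with 10% FCS. Assayed in DMEM with 0.1% BSA and 0.01% sodium azide, using 0.2 nM [125I]-Sar-Ile-angiotensin II and increasing compound. Nonspecific binding defined with 10 µM Ang II. Incubated 2 h at room temperature with shaking, washed with cold PBS, lysed in 1% Triton X-100, gamma-counted. IC50 obtained by curve fitting.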

Rattus norvegicus [2] = assay: Compound was tested for its activity in Ang II pressor test following oral administration; NE = No effect; type: functional, organism-based
Summary of the method: (§1)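 Conscious normotensive rats carrying carotid artery and jugular vein catheters. […] Compound was given by oral gavage, and rats were rechallenged with Ang II at intervals up to 240 min. Percent inhibition taken from the maximum blood pressure rise before versus after drug; n = 4 per dose.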

Rattus norvegicus [3] = assay: Compound was tested for its activity in bET-1 pressor test following oral administration; type: functional
Summary of the method: (§2)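 Conscious normotensive rats challenged iv with big ET-1 (1.0 nmol/kg). A control response was obtained after vehicle. Compound was then given orally, and bET-1 was re-injected iv at 15, 105 and 195 min after dosing. Mean blood pressure followed up to 3 h, with area over curve used as read-out; n = 4 per dose.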

Rattus norvegicus [4] = assay: Compound was tested for its activity in bET-1 pressor test following intravenous administration; type: functional
Rattus norvegicus [5] = assay: Compound was tested for its activity in Ang II pressor test following intravenous administration; NE = No effect; type: functional, organism-based
[6] = target: T3, Type-1 angiotensin II receptor (Homo sapiens, UniProt P30556); assay: Compound was evaluated for inhibitory activity against human Angiotensin II receptor, type 1
T3 sequence (P30556 whole entry): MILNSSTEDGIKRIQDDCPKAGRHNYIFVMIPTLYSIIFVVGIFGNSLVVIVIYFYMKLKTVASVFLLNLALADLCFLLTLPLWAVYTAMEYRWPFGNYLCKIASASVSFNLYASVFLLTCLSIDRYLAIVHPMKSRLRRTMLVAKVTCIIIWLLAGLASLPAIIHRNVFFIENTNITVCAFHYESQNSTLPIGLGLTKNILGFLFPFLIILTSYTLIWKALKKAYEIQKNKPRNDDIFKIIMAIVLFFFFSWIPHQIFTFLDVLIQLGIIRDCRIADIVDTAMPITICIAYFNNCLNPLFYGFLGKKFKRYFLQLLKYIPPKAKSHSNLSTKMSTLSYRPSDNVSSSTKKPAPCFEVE
Summary of the method: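 Human recombinant AT1 receptor membranes in 50 mM Tris-HCl pH 7.4 with 10 mM MgCl2, 1 mM EDTA and 0.1% BSA. Incubated with 0.2 nM [125I]-Sar-Ile-angiotensin II and increasing compound concentrations, 60 min at 37 °C. Nonspecific binding defined with 10 µM angiotensin II. Bound and free label separated, then gamma-counted.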

[7] = A dose of 10 (umol/kg) was administered pre orally to rat and plasma concentration was reported (mean+/-SD); type: ADME, organism-based; set-up: dose 10 umol/kg, route oral; details: po
Summary of the method: (§3)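 Male rats dosed at 10 µmol/kg, iv or po (n = 6 per route). Plasma exposure followed to give AUC0-∞, clearance, Vss, t1/2 and MRT (iv), and Cmax, Tmax, t1/2, MRT, AUC and oral bioavailability (po). Values reported as mean ± SD.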

[8] = A dose of 10(umol/kg) was administered orally to rat and % bioavailability was determined; type: ADME, organism-based; details: in vivo, po, read-out: Bioavailabiility; summary of the method: as §3
[9] = Pharmacokinetic parameter Area under curve reported following peroral administration at a dose of 10 (umol/kg) (mean+/-SD); type: ADME; details: po; summary of the method: as §3
[10] = half life was determined in rat at a dose of 10 (umol/kg) following peroral administration (mean+/-SD); type: ADME, organism-based; details: in vivo, po; summary of the method: as §3
[11] = Pharmacokinetic parameter MRT value was determined in rat at a dose of 10(umol/kg) following intravenous administration (mean+/-SD); type: ADME, organism-based; details: in vivo; summary of the method: as §3
[12] = A dose of 10(umol/kg) was administered orally to rat and Tmax value was determined (mean+/-SD); type: ADME, organism-based; details: in vivo, po; summary of the method: as §3
[13] = Pharmacokinetic parameter Plasma clearance determined after intravenous administration at a dose of 10 (umol/kg) (mean+/-SD); type: ADME, organism-based; summary of the method: as §3
[14] = Pharmacokinetic parameter MRT value determined in rat at a dose of 10(umol/kg) following peroral administration (mean+/-SD); type: ADME, organism-based; details: in vivo, po; summary of the method: as §3
[15] = Pharmacokinetic parameter Area under curve reported following intravenous administration at a dose of 10 (umol/kg) (mean+/-SD); type: ADME; summary of the method: as §3
[16] = half life was determined in rat at a dose of 10 (umol/kg) following intravenous administration (mean+/-SD); type: ADME, organism-based; details: in vivo; summary of the method: as §3
Rattus norvegicus [17] = assay: Compound was tested for its activity in Ang II pressor test following oral administration; type: functional; summary of the method: as §1
Rattus norvegicus [18] = assay: (§4) Compound was tested for its activity in Ang II pressor test following intravenous administration; type: ADME, organism-based
[19] = Pharmacokinetic parameter Volume of distribution was determined in rat following i.v. administration of a dose of 10 (umol/kg) (mean+/-SD); type: ADME, organism-based; details: in vivo, iv, read-out: Vss; summary of the method: as §3
Rattus norvegicus [20] = assay: Compound was tested for its activity in bET-1 pressor test following oral administration; NE = No effect; type: functional, organism-based; summary of the method: as §2
Rattus norvegicus [21] = assay: as §4; type: functional
Rattus norvegicus [22] = assay: Compound was tested for its activity in bET-1 pressor test following intravenous administration; NE = No effect; type: functional, organism-based

Ki (Endothelin-1 receptor): 39 nM
Ki [1]: 4.7 nM
Compound: CCCCC1=NC2(CCCC2)C(=O)N1Cc1ccc(-c2ccccc2S(=O)(=O)Nc2onc(C)c2C)cc1

Ki [1]: > 10000 nM
Compound: Cc1noc(NS(=O)(=O)c2ccccc2-c2ccc(-c3ncco3)cc2)c1C
NE (Rattus norvegicus [2]): inactive
ED50 (Rattus norvegicus [3]): 10 µmol/kg
ED50 (Rattus norvegicus [4]): 0.9 µmol/kg
NE (Rattus norvegicus [5]): inactive

IC50 [6]: 13 nM
Compound: CCCc1cc(Cn2c(CC)nc3c(C)cc(C)nc32)ccc1OC(C(=O)NS(=O)(=O)c1ccc(C(C)C)cc1)c1ccc2c(c1)OCO2 (stereo not drawn)

Cmax [7]: 3.1 µM
bioavailability [8]: 38%
AUC [9]: 19 µM·h
half-life [10]: 3 h
MRT [11]: 6.4 h
Tmax [12]: 0.7 h
clearance [13]: 3.8 mL/min/kg
MRT [14]: 5 h
AUC [15]: 50 µM·h
half-life [16]: 5.5 h
Vd [19]: 1.4 L/kg
Compound: CCCCC1=NC2(CCCC2)C(=O)N1Cc1ccc(-c2ccccc2S(=O)(=O)Nc2onc(C)c2C)c(CN2CCC(C)(C)C2=O)c1 [BMS-248360]
ED50 (Rattus norvegicus [3]): 26 µmol/kg
ED50 (Rattus norvegicus [4]): 2.1 µmol/kg
ED50 (Rattus norvegicus [17]): 39 µmol/kg
ED50 (Rattus norvegicus [18]): 1.4 µmol/kg

Ki [1]: 0.8 nM
Compound: CCCCC1=NC2(CCCC2)C(=O)N1Cc1ccc(-c2ccccc2-c2nnn[nH]2)cc1 [IRBESARTAN]
Activity (Rattus norvegicus [20]): inactive
ED50 (Rattus norvegicus [21]): 0.3 µmol/kg
NE (Rattus norvegicus [22]): inactive
ED50 (Rattus norvegicus [17]): 16 µmol/kg
